Results taken from ChEMBL document CHEMBL1121500, “Nitrobenzyl halides and carbamates as prototype bioreductive alkylating agents” (1980).
≈ marks a conversion by molar mass, not a printed value.

Key:
Format in all cases: functional
[1] = test system: EMT6; assay: Drug concentration required to achieve 50% kill of EMT6 cells under hypoxic conditions.; details: Mus musculus, read-out: ED50 (the source's name)
Procedure, shortened: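 Mouse EMT6 tumour monolayers in Waymouth's medium + 15% fetal calf serum. Hypoxia: flasks stoppered and gassed 95% N2/5% CO2 for 4 h at 37 °C, then drug added in acetone without breaking hypoxia. 1 h exposure, 0.01-500 μM. Cells washed, trypsinised, plated in replicate dishes under air; colonies scored after 8-10 days. ED50 from survival curves; ≥3 experiments.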

[2] = test system: EMT6; assay: Drug concentration required to achieve 50% kill of EMT6 cells under oxygenated conditions.; details: Mus musculus, read-out: ED50 (the source's name)
Procedure, shortened: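 EMT6 monolayers in Waymouth's medium + 15% fetal calf serum, held in 95% air/5% CO2 in parallel with the hypoxic flasks. Drug in acetone, 0.01-500 μM, 1 h at 37 °C. Cells then trypsinised and replated in replicate dishes; surviving fraction by colony formation after 8-10 days. Concentration for 50% kill read from survival curves; at least three experiments per drug.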

[3] = Ratio of ED50 (aerobic) to ED50 (hypoxic)
Procedure, shortened: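 Concentration giving 50% kill of EMT6 cells under aeration (95% air/5% CO2) divided by that under chronic hypoxia (95% N2/5% CO2, 4 h pre-gassing). Both from 1 h drug exposure at 37 °C with colony-formation read-out after 8-10 days.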

In the case of `O=C(Nc1ccccc1)OCc1ccc([N+](=O)[O-])cc1`, the EC50 [1] is reported as 0.08 µg/mL (≈ 0.294 µM), the EC50 [2] is reported as 0.22 µg/mL (≈ 0.808 µM) and the Ratio [3] is reported as 2.7.
In the case of `O=[N+]([O-])c1ccc(CCl)cc1`, the EC50 [1] is reported as 0.07 µg/mL (≈ 0.408 µM), the EC50 [2] is reported as 0.14 µg/mL (≈ 0.816 µM) and the Ratio [3] is reported as 2.
In the case of `CNC(=O)OCc1ccccc1[N+](=O)[O-]`, the EC50 [1] is reported as 0.006 µg/mL (≈ 0.0285 µM), the EC50 [2] is reported as 3.57 µg/mL (≈ 17 µM) and the Ratio [3] is reported as 595.
Work on `O=[N+]([O-])c1ccccc1CO` yielded an EC50 [1] of 1.5 µg/mL (≈ 9.8 µM), an EC50 [2] of 3 µg/mL (≈ 19.6 µM) and a Ratio [3] of 2.
Work on `CNC(=O)OCc1ccc([N+](=O)[O-])cc1` yielded an EC50 [1] of 0.03 µg/mL (≈ 0.143 µM), an EC50 [2] of 0.63 µg/mL (≈ 3 µM) and a Ratio [3] of 21.
For `O=[N+]([O-])c1ccccc1CCl`, the EC50 [1] was 0.1 µg/mL (≈ 0.583 µM), the EC50 [2] was 1.2 µg/mL (≈ 6.99 µM) and the Ratio [3] was 12.
In the case of `O=[N+]([O-])c1ccc(CO)cc1` [PARANITROBENZYL ALCOHOL], the EC50 [1] is reported as 0.77 µg/mL (≈ 5.03 µM), the EC50 [2] is reported as 2.6 µg/mL (≈ 17 µM) and the Ratio [3] is reported as 3.3.
`O=C(Nc1ccccc1)OCc1ccccc1[N+](=O)[O-]` gave an EC50 [1] of 0.22 µg/mL (≈ 0.808 µM), an EC50 [2] of 6.8 µg/mL (≈ 25 µM) and a Ratio [3] of 31.
For `O=C(NCCCl)OCc1ccc([N+](=O)[O-])cc1`, the EC50 [1] was 10 µg/mL (≈ 38.7 µM), the EC50 [2] was 31 µg/mL (≈ 120 µM) and the Ratio [3] was 3.1.
`O=[N+]([O-])c1ccc(CBr)cc1` gave an EC50 [1] of 0.06 µg/mL (≈ 0.278 µM), an EC50 [2] of 0.1 µg/mL (≈ 0.463 µM) and a Ratio [3] of 1.7.
In the case of `O=[N+]([O-])c1ccccc1CBr`, the EC50 [1] is reported as 0.06 µg/mL (≈ 0.278 µM), the EC50 [2] is reported as 1.5 µg/mL (≈ 6.94 µM) and the Ratio [3] is reported as 25.
Work on `O=C(NCCCl)OCc1ccccc1[N+](=O)[O-]` yielded an EC50 [1] of 0.65 µg/mL (≈ 2.51 µM), an EC50 [2] of 52 µg/mL (≈ 201 µM) and a Ratio [3] of 80.
